Results on 48 sequences are retold here after the EternaBench riboswitch data.

The subject of the data set is MS2 coat protein. The experiment in a line: apparent Kd, MS2 coat protein; higher = weaker binding; RNA-MaP array; FMN 200 µM where present. The method in brief: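 Green signal from SNAP-549-labelled MS2 coat protein was normalised to red-channel RNA signal and to the median Fmax of control clusters. The protein was titrated from 0.7 or 1.5 nM, doubling to 3 µM, without and then with constant ligand, over designs transcribed by stalled E. coli RNA polymerase on Illumina sequencing-chip clusters, in 100 mM Tris-HCl pH 7.5, 80 mM KCl, 4 mM MgCl2, BSA, DTT, yeast tRNA and Tween-20. The apparent Kd is the median of filtered per-cluster binding-curve fits.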

Where [1] appears, read: designed as: ON switch for flavin mononucleotide, no ligand.
[2] abbreviates: ligand present: flavin mononucleotide, designed as: ON switch for flavin mononucleotide.
Where [3] appears, read: designed as: OFF switch for flavin mononucleotide, no ligand.
Setting [4] is: ligand present: flavin mononucleotide, designed as: OFF switch for flavin mononucleotide.

As to “GCCAUCACAUGAGGAUAUGCUCGGGUUUCCCGAGCAGAAGGCAUGUCAUAGGACAUGAGGAUCACCCAUGUAGUUAAGAUGGCA”, the “apparent Kd” value is 0.507 µM under setting [1] and 0.0171 µM under setting [2].
For “GGAGACCUCACAGGAUAUGCUGGACUUUGUCCAGCAGAAGGGUGGAAACAUGAGGAUCACCCAUGUAUGGUCUCCAAAUUUAAU”, the “apparent Kd” value reads like this: under setting [1], 0.089 µM; under setting [2], 0.00874 µM.
In the case of “UUUUAACAUGAGGAUCACCCAUGUGAGGAUAUCGAAAUUUAUAUUAAUAUUUAUUAUUCGAGAAGGCACAUUUU”, the “apparent Kd” value reads like this: under setting [3], 0.152 µM; under setting [4], 0.167 µM.
Take “UUGAAGUCAUCAGGAUAUAGUAUUAAAGACAUUUAUAUUUUCAAACAUGAGGAUCACCCAUGUCGCUAGAAGGGAUUAUAGAUU”: the “apparent Kd” value stood at 0.0491 µM under setting [3] and 0.0449 µM under setting [4].
Consider “UCACGGUAUGUAGGAUAUGCAUAGCAUUGCUAUGCAGAAGGACAUGAGGAUCACCCAUGUAUGUAUUCCAUACUAAUCCCGUGC”, for which the “apparent Kd” value under setting [3] stood at 0.00601 µM and the “apparent Kd” value under setting [4] came to 0.00603 µM.
For the sequence “ACAUUGCGAGGAUAUACAUGAGGAUCACCCAUGUGGUAGUAGAUACGGUAGGGCUAGUGUAGAAGGUGUCAUGG”, the “apparent Kd” value turned out to be 0.137 µM under setting [3] and 0.131 µM under setting [4].
As for “UCUGGUCGAGGAUAUACAUAACGUGCUUCGGCACGAGAUCUACAUGAGGAUCACCCAUGUAGAAGGCGACCAGA”, the “apparent Kd” value came to 0.0167 µM under setting [3] and 0.0467 µM under setting [4].
As for “GUAGCACAAACAAAUGUAACAUGAGGAUCACCCAUGUGUUAUGAGGAUAUGGAUGUGAAGUUAAUCCAGAAGGCAUUAUGCUAA”, the “apparent Kd” value runs as follows: under setting [1], 0.0172 µM; under setting [2], 0.0151 µM.
With “GGGCGUGAAGGAUAUACAUGAGGAUCACCCAUGUGGGAGGAGAGUGGUGAGGAGGCUGGUAGAAGGUCAGGAUG”, the “apparent Kd” value under setting [3] turned out to be 0.0448 µM and the “apparent Kd” value under setting [4] stood at 0.0368 µM.
Take “GGAUGACAUAGUCAUCCUUAACGAACAUGAGGAUCACCCAUGUAGGAUAUGCUACUCAAAGAGUAGCAGAAGGACAUGUGUCUU”: the “apparent Kd” value turned out to be 0.0272 µM under setting [3] and 0.157 µM under setting [4].
On to “GGAUGAGCGAUAGGAUAUGCUGGGAUUGAAUGGGUAGAAGGAUUUCUAGUGGGAAAGACAUGAGGAUCACCCAUGUCGCGGACC”, for which the “apparent Kd” value by setting is: under setting [1], 0.0303 µM; under setting [2], 0.0294 µM.
As to “AGAUAACACCAGAAGGACAUGAGGAUCACCCAUGUAGGAUAUGGGCAUCACUCGAGAAAGAAAAGACCAAGUGGACACGCGGUC”, the “apparent Kd” value reads like this: under setting [1], 0.117 µM; under setting [2], 0.0107 µM.
On to “GUGUACAGAGGAUAUGCUGGAAUCUAGCGAAGCUAGGUUCCACAUGAGGAUCACCCAUGUAGAAGGCUGUACAC”, for which the “apparent Kd” value under setting [3] amounted to 0.0233 µM and the “apparent Kd” value under setting [4] is 0.0142 µM.
For the sequence “GGGUACAUCGGAGGAUAUCAUGUAAAUACAUGAGGAUCACCCAUGUCGAUGGAGACAUCGGAGAUUUAGAAGGCCGAUGUACCG”, the “apparent Kd” value by setting is: under setting [1], 0.158 µM; under setting [2], 0.201 µM.
The corresponding values for “UCCACGUGUGCAGGAUAUCCCACGAGCGCAACAUGAGGAUCACCCAUGUACCUGAGUCUCGGAACGGAGAAGGGUACAUGUUAA” are 0.34 µM and 0.0452 µM.
In the case of “AAAGUGUCAGGAUAUUGUUAGUUUAGUUGUUUGUAUUAGUUCGAGAAGGGACAUGAGGAUCACCCAUGUUGAAA”, the “apparent Kd” value runs as follows: under setting [3], 0.034 µM; under setting [4], 0.0329 µM.
Regarding “CUGUUCAGUGUAGGAUAUGCAUAUUCCCAUUAUGCAGAAGGACAUGAGGAUCACCCAUGUAUGUUAUUAUCAUGUGUUACAUGC”, the “apparent Kd” value is, setting by setting: under setting [3], 0.0336 µM; under setting [4], 0.124 µM.
With “ACAUCGUGAGACAUGAGGAUCACCCAUGUGUGAUAGUGGGCACAGGAUAUCCAAAUUUGGAAUUUGGAGAAGGGUGAUCGUUAA”, the “apparent Kd” value runs as follows: under setting [1], 0.0721 µM; under setting [2], 0.0686 µM.
The corresponding values for “AUUUAUGUCAUAGGAUAUAUAAAUAAAUUUAUAACAUGAGGAUCACCCAUGUACUUUAGUAUGAGGUAGAAGGAUGAUAAGAGU” are 0.0351 µM and 0.0267 µM.
Take “UUUUAACAUGAGGAUCACCCAUGUGAGGAUAUCGAAAUUUAUAUUUAUAUUAAUAAAUCGAGAAGGCACAUUUU”: the “apparent Kd” value is, setting by setting: under setting [3], 0.117 µM; under setting [4], 0.117 µM.
With “UUGGACGUCGUAGGAUAUGUAGGAAAUUCCUACAUGAGGAUCACCCAUGUUGACAUGGAAGAAGGACAGAAGGACGAUGUCCAU”, the “apparent Kd” value by setting is: under setting [1], 0.262 µM; under setting [2], 0.0124 µM.
On to “CGCGAACAUGAGGAUCACCCAUGUGAAAAACAUAGAGGAUAUGUCGCAUGCGUGUAAAAGACAGAAGGCUAUCGCG”, for which the “apparent Kd” value came to 0.0767 µM under setting [1] and 0.0279 µM under setting [2].
Turning to “UAUAUAUAGGCAGGAUAUACAUGAAUAUAUAUAAUAUAAUAUGAUGUAACAUGAGGAUCACCCAUGUAGAAGGGCCAAUAUAUA”, the “apparent Kd” value came out at 0.0326 µM under setting [3] and 0.0649 µM under setting [4].
On to “ACAUGAGGAUCACCCAUGUUCACAUAGGAUAUUGAUUAUAUUGGAUAUAUUUUUUUUAUAAUACACAAGAAGGAUGCAAGAUGG”, for which the “apparent Kd” value runs as follows: under setting [1], 0.0193 µM; under setting [2], 0.0163 µM.
With “UGUCCAUAGCAGAAGGACAUGAGGAUCACCCAUGUAAUAAAACAUCCAAAUGUAGGAUAUGCUAUGGACUAAGAGCGAAAGCUC”, the “apparent Kd” value under setting [3] was found to be 0.0289 µM and the “apparent Kd” value under setting [4] is 0.606 µM.
“UUGGACGUCGUAGGAUAUGUAGGAUAUCCCUACAUGAGGAUCACCCAUGUUGACAUGGAAGAAGGACAGAAGGACGAUGUCCAU”: the “apparent Kd” value by setting is: under setting [1], 0.105 µM; under setting [2], 0.0118 µM.
As for “UGGUACUAGGGAGGAUAUGGGAAGAUACAUGAGGAUCACCCAUGUUUAAGAAUACCGAGAGGCAACUAGAAGGCCCUAGUACCU”, the “apparent Kd” value runs as follows: under setting [1], 0.192 µM; under setting [2], 0.0133 µM.
For the sequence “GGGUUUGGAGGAUAUACAAUGGGUUUGGGAAACCGGGCCCUACAUGAGGAUCACCCAUGUAGAAGGCCGGGCCC”, the “apparent Kd” value worked out at 0.0148 µM under setting [3] and 0.0158 µM under setting [4].
For the sequence “GUGAAGAUAUCAGGAUAUCUAUUUCCUACAUGAGGAUCACCCAUGUAGGUGAUCAGCCGAGUAAAGGAGAAGGGAUAUCUUUAC”, the “apparent Kd” value by setting is: under setting [1], 0.0236 µM; under setting [2], 0.0101 µM.
On to “CCUCAGUAAGGAUAUCAGCUUAGGAGGUUGGUAAUGAGAGCUGAGAAGGUACAUGAGGAUCACCCAUGUUAGUU”, for which the “apparent Kd” value came to 0.0307 µM under setting [3] and 0.0764 µM under setting [4].
Turning to “GCACUGGCAGGAUAUACAUGAGGAUCACCCAUGUGAUCCCUUAAGUACAAAAGUACAAGUAGAAGGGCCUGUGC”, the “apparent Kd” value runs as follows: under setting [3], 0.771 µM; under setting [4], 0.188 µM.
With “GAAUUAAUGAUCCAAUUUUACAACAUGAGGAUCACCCAUGUGCAGGAUAUCGUGUGUUUUAUAUUCGAGAAGGGCAAAUACAUU”, the “apparent Kd” value by setting is: under setting [3], 0.161 µM; under setting [4], 0.287 µM.
As to “AUAUCUUGUCGAGGAUAUGUAGUAUUGAUCUGAAAACAUGAGGAUCACCCAUGUAUACGGUGGGUACAGAAGGUGGAUGUAGAA”, the “apparent Kd” value by setting is: under setting [3], 0.416 µM; under setting [4], 0.427 µM.
As to “GCCCUCGCUGAGGAUAUUAUCUGGUUCGAUUGAUAAGAAGGCAGUACAUGAGGAUCACCCAUGUGGUUCGUCCG”, the “apparent Kd” value under setting [3] came to 0.0767 µM and the “apparent Kd” value under setting [4] stood at 0.363 µM.
The corresponding values for “UGAUAGGACAGAGGAUAUACGUAUAAAUAUCCUCACAUGAGGAUCACCCAUGUAGAAGGCUGUCCUAUCUAAGUCGGAAACGAC” are 0.0156 µM and 0.317 µM.
Regarding “UUGGACGUCGUAGGAUAUGUAGGAUAUUCCUACAUGAGGAUCACCCAUGUUGACAUGGAAGAAUGACAGAAGGACGAUGUCCAU”, the “apparent Kd” value amounted to 0.712 µM under setting [1] and 0.0118 µM under setting [2].
Turning to “AACUGACAUGAGGAUCACCCAUGUCAGGAUAUGACUUGACGAAAUAAAACACGUCAUGUCAGAAGGGACAUGAA”, the “apparent Kd” value is, setting by setting: under setting [3], 0.0174 µM; under setting [4], 0.0152 µM.
Taken in the same sequence, the figures for “GGAUUUACUGAGGAUAUUGCAUCACCCGACUGAUAAGAAGGCAGAACAUGAGGAUCACCCAUGUGGGUACUCAC” were 0.0537 µM and 0.0632 µM.
For “AUUGAGAUAGCGAUAUGAUCGAGAGAUCAUGUCGCUAAGUUUAGAAGGACAUGAGGAUCACCCAUGUAGGAUAUGGGAGUAGAA”, the “apparent Kd” value turned out to be 0.128 µM under setting [1] and 0.0575 µM under setting [2].
As for “GGUGGCGUGAUAACGCUAGAUAUAACAUGAGGAUCACCCAUGUAGGAUAUCCUGCCGAGAGGGCGGGAGAAGGACAACCAAUGG”, the “apparent Kd” value was found to be 0.0419 µM under setting [3] and 0.0418 µM under setting [4].
Take “GGGUAGGACAGAGGAUAUACGUGCUAGAGAUACUAGCAAAAUUUCCUCACAUGAGGAUCACCCAUGUAGAAGGCUGUCCUAUCG”: the “apparent Kd” value under setting [3] turned out to be 0.0169 µM and the “apparent Kd” value under setting [4] amounted to 0.397 µM.
On to “UUUACAUGAGGAUCACCCAUGUAUGUCACCCAUGUGUGUAAUCAGGAUAUGAUAUCAAUAAUAAAUUAGAAGGGAUAACAUGAG”, for which the “apparent Kd” value is, setting by setting: under setting [1], 0.0595 µM; under setting [2], 0.0751 µM.
Turning to “UCGUACUAGGGAGGAUAUGGGAAGAUACAUGAGGAUCACCCAUGUUUAAGAAUGCCGAGAGGCAACUAGAAGGCCCUAGUACCU”, the “apparent Kd” value reads like this: under setting [1], 0.391 µM; under setting [2], 0.0191 µM.
For the sequence “AAGAGCGAUUCUCCCUUCCUACAUGAGGAUCACCCAUGUACGAGAAGGCGCCGUGUAUACAACGGUGAGGAUAUCGUGCGUUAC”, the “apparent Kd” value reads like this: under setting [3], 0.00464 µM; under setting [4], 0.00491 µM.
On to “CCGUAAAAUGGAGGAUAUGGAGCCUUAUUGGCUCCAGAAGGUCAUAAAACAUGAGGAUCACCCAUGUCGGCGGUCAAUAGACCG”, for which the “apparent Kd” value runs as follows: under setting [1], 0.0479 µM; under setting [2], 0.0202 µM.
“GUACUACAUGAGGAUCACCCAUGUACAAAGGUACGAGGAUAUGCAUGUACGAAAGUAUAUGCAGAAGGCGUAGUAC”: the “apparent Kd” value under setting [1] was 0.0258 µM and the “apparent Kd” value under setting [2] was 0.0217 µM.
For “ACACGUGUGUCAGGAUAUCACACUAAUUGGACUAACUAUAUGAAAGCACAUGAGGAUCACCCAUGUGAGAAGGGACGCCACCUG”, the “apparent Kd” value under setting [3] is 0.012 µM and the “apparent Kd” value under setting [4] came to 0.00997 µM.
Turning to “CGUGCAAAUGUAGGAUAUGGUUAUCUAUGUCUAGUUACUAGACAUAGAUAACCAGAAGGACAUGAGGAUCACCCAUGUAGCACG”, the “apparent Kd” value by setting is: under setting [3], 0.0067 µM; under setting [4], 0.0215 µM.

Broadly, the apparent Kd is the concentration giving half-maximal binding under the conditions of the assay.
